Series [1] in a line: Oral bioavailability in Beagle dog at 3 mg/kg by LC-MS/MS analysis. The class given is ADME, organism-based, Canis lupus familiaris. As to conditions: in vivo.
The nature of series [2]: Toxicity in dog assessed as effect on heart rate at 10 to 25 mg/kg, po. The class given is organism-based, Canis lupus familiaris. As to conditions: in vivo. In outline: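 Male dogs received oral doses of 10, 18 and 25 mg/kg. Body weight, body temperature, blood pressure, heart rate and ECG were monitored.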
For series [3], the system named is Rattus norvegicus. The experiment in a line: Induction of wake promoting activity in orexin-B-saporin lesioned Wistar rat assessed as decrease in number of direct REM sleep onset episodes at 10 to 30 mg/kg, po dosed 15 mins before start of dark phase. The class given is functional, organism-based. In outline: (§1)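 Rats carried epidural frontal-cortex EEG screws, nuchal EMG leads, and bilateral lateral hypothalamic orexin-B-saporin (490 ng/0.8 µl). After at least 3 weeks' recovery, they were dosed 15 min before lights-off in a crossover design with a 1-week washout. Wake, NREM and REM time was totalled over 3 h. DREM was scored as REM after ≥60 s wake. Dunnett's test was used.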

Series [4] is described as follows: Metabolic stability in dog hepatocytes after 30 mins by LC-MS/MS analysis. The class given is ADME, cell-based, Canis lupus familiaris, Hepatocyte. As to conditions: read-out: Stability.
For the next series, the target named is T1, Cytochrome P450 2B6 (Homo sapiens, UniProt P20813).
T1 sequence (P20813 whole entry): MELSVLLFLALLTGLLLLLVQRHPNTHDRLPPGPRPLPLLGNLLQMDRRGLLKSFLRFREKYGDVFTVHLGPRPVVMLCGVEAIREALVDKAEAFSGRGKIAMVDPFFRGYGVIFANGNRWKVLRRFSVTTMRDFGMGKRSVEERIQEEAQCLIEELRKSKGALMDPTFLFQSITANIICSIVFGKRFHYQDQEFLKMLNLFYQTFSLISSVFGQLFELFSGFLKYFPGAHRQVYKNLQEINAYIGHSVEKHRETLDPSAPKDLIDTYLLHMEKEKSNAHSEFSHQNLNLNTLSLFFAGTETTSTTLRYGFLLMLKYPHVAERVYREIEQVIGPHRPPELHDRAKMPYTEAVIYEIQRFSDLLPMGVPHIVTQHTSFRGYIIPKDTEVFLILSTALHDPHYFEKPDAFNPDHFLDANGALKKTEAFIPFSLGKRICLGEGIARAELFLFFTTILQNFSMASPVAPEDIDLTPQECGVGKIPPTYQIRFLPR
The experiment in a line: Inhibition of CYP2B6 (unknown origin). It counts as ADME.

A short description of series [5]: Lipophilicity, log D of the compound at pH 7.4. It counts as physicochemical. The note with it: buffer.
For series [6], the system named is Rattus norvegicus. Kind of series: Effect on locomotor activity in Wistar rat up to 100 mg/kg, po by open field test. The class given is ADME, organism-based. The note with it: in vivo.
A short description of series [7]: Apparent permeability across basolateral to apical side in human Caco2 cells at 10 uM. The class given is ADME, cell-based. The note with it: Caco-2. The method, boiled down:
(§2)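 Caco-2 monolayers; bidirectional permeability measured at 10 µM, with and without the P-gp inhibitor verapamil.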
(Caco-2 cells form a polarised layer with tight junctions and transporters.)

Series [8] deals with Rattus norvegicus. Kind of series: Induction of wake promoting activity in orexin-B-saporin lesioned Wistar rat assessed as decrease in REM sleep time at 10 to 30 mg/kg, po dosed 15 mins before start of dark phase. It counts as functional, organism-based. The method, boiled down: as §1
The test system of series [9] is Rattus norvegicus. Kind of series: In vivo inverse agonist activity at histamine 3 receptor in rat assessed as inhibition of RAMH-induced dipsogenia at 0.3 to 10 mg/kg, po measured after 3 days. The class given is functional, organism-based. In outline: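 Male rats were dosed orally with 0.3, 0.5, 0.7, 1, 3 or 10 mg/kg (vehicle 1 mL/kg), then given (R)-α-methylhistamine 2.5 mg/kg s.c. Read-out was water intake (mL), reported as mean ± SEM.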

Series [10] is described as follows: Clearance in Wistar rat at 1 mg/kg, iv by LC-MS/MS analysis. As to conditions: in vivo. The class given is ADME, organism-based. The method, boiled down:
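Fasted male Wistar rats dosed i.v. in water for injection at 2 mL/kg. Clearance and half-life derived from the i.v. plasma profile.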

Series [11] in a line: Mutagenicity in Salmonella typhimurium TA1535 in absence of metabolic activation by Ames test. It counts as toxicity. As to conditions: salmonella enterica subsp. enterica serovar typhimurium. In general terms: The Ames test detects mutagens through reverse mutation in bacteria.
Series [12] is described as follows: Fraction unbound in dog plasma at 1 uM by equilibrium dialysis. The class given is ADME, cell-free, Canis lupus familiaris. The method, boiled down: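 Rapid equilibrium dialysis of fresh rat, dog or human plasma at a compound concentration of 1.0 µM. Unbound fraction reported as a percentage.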
The nature of series [13]: Metabolic stability in human liver microsomes in presence of NADPH after 30 mins by LC-MS/MS analysis. It counts as ADME, Microsome. The note with it: read-out: Stability.
Series [14] in a line: Mutagenicity in Salmonella typhimurium TA1535 in presence of metabolic activation by Ames test. The class given is toxicity. As to conditions: salmonella enterica subsp. enterica serovar typhimurium.
The nature of series [15]: Tmax in Beagle dog at 3 mg/kg, po or 1 mg/kg, iv by LC-MS/MS analysis. It counts as ADME, organism-based, Canis lupus familiaris. As to conditions: in vivo.
Series [16] in a line: Metabolic stability in dog liver microsomes in presence of NADPH after 30 mins by LC-MS/MS analysis. The class given is ADME, Canis lupus familiaris, Microsome. The note with it: read-out: Stability. In general terms: Liver microsomes are a subcellular fraction often used to study metabolism.
The target of another series is Cytochrome P450 2D6 (Homo sapiens, UniProt P10635). The experiment in a line: Inhibition of CYP2D6 in human liver microsomes using dextromethorphan as substrate after 12 mins in presence of NADPH by LC-MS/MS analysis. It counts as ADME.
Chain of Cytochrome P450 2D6 (P10635 whole entry): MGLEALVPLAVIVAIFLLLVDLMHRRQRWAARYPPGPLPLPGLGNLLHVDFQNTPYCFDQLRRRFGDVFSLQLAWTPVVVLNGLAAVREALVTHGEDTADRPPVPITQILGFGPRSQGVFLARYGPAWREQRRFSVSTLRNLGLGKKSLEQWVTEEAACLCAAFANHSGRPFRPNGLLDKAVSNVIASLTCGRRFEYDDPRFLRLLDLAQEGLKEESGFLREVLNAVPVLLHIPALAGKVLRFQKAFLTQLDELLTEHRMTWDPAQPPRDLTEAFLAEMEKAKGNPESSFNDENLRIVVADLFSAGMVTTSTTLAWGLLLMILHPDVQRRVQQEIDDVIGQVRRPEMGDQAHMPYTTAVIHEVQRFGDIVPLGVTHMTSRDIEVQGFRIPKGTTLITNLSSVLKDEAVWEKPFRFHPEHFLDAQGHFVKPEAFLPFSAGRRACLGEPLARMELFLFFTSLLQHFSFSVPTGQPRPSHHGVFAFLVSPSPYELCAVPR
The nature of series [17]: AUCt in Beagle dog at 3 mg/kg, po by LC-MS/MS analysis. The class given is ADME, organism-based, Canis lupus familiaris. As to conditions: in vivo.
Another series has as its target T2, Cytochrome P450 2C8 (Homo sapiens, UniProt P10632).
T2 sequence (P10632 whole entry): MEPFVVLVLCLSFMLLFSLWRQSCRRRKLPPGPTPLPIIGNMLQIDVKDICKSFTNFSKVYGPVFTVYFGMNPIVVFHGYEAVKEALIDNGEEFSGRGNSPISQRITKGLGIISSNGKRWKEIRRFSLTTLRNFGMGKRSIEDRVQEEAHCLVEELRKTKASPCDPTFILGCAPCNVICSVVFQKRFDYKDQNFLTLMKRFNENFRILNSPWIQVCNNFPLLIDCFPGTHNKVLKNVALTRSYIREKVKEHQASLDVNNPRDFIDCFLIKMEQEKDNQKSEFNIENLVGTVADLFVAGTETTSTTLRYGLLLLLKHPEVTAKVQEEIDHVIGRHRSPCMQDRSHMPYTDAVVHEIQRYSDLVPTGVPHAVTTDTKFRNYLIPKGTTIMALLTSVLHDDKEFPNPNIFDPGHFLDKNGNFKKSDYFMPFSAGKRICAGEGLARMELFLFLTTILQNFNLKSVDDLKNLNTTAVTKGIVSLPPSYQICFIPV
The experiment in a line: Inhibition of CYP2C8 (unknown origin). It counts as ADME.

A further series concerns the target Cytochrome P450 3A4 (Homo sapiens, UniProt P08684). Kind of series: Inhibition of CYP3A4 in human liver microsomes using midazolam as substrate after 2 mins by LC-MS/MS analysis. The class given is ADME.
A short description of series [18]: Apparent permeability across apical to basolateral side in human Caco2 cells at 10 uM. The class given is ADME, cell-based. As to conditions: Caco-2. In outline: as §2

Data on one compound can be found in ChEMBL document CHEMBL4368912, “Discovery and Development of N-[4-(1-Cyclobutylpiperidin-4-yloxy)phenyl]-2-(morpholin-4-yl)acetamide Dihydrochloride (SUVN-G3031): A Novel, Potent, Selective, and Orally Active Histamine H3 Receptor Inverse Agonist with Robust Wake-Promoting Activity” (J Med Chem, 2019).

Molecules are shown by their SMILES. The source made the active and inactive calls. The rule behind the calls is not given here.

Chain of Cytochrome P450 3A4 (P08684 whole entry): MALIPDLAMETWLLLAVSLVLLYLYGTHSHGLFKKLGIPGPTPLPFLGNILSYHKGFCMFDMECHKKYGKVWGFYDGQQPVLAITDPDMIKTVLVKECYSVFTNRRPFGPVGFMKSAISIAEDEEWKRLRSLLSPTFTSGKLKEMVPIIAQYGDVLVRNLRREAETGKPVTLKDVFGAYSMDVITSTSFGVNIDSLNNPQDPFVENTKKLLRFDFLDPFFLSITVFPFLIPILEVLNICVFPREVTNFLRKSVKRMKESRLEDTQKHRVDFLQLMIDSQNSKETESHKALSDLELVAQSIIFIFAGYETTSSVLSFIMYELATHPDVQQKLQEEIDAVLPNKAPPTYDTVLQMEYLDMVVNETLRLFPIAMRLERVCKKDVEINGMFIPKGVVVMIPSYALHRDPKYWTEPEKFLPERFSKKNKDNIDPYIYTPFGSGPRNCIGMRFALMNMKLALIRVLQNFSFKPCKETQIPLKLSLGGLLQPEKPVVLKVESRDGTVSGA

What is called bioavailability is the share of a dose that reaches the circulation, judged against a reference dose that is usually intravenous. As usually defined, the IC50 is the concentration that inhibits the measured activity by half. By logD is commonly meant the decadic logarithm of the distribution of all forms, ionised or not, between an organic phase and buffer at a given pH. The Papp B→A is how fast a substance crosses the layer from the basolateral side. One may read the clearance as the rate of elimination divided by the concentration. A higher clearance goes with a high capacity for elimination. By fraction unbound is commonly meant the share of the substance not bound to proteins or other matrix. The low end stands for extensive binding, the high end for weak binding. For orientation: Tmax means the time from dosing to the highest level. As usually defined, the AUC(0-t) is exposure summed from dosing to a finite time, without extrapolation to infinity. The low end stands for low exposure, the high end for high exposure. The Papp A→B is the apparent permeability from the apical to the basolateral side of a cell layer. `Cl.Cl.O=C(CN1CCOCC1)Nc1ccc(OC2CCN(C3CCC3)CC2)cc1`: in series [1], the bioavailability is 83%. In addition, the Activity result (in [2]; in the series on Rattus norvegicus [6]; in series [11]; in [14]) was “Non-Toxic” each time. The result in the series with Rattus norvegicus [3] and in the series with Rattus norvegicus [8] was Active. Moreover, the remaining at 0.5 h was 33% in [4], less than 5% in [13] and 13% in series [16]. Besides, the half-inhibitory concentration (IC50) at Cytochrome P450 2B6, on Cytochrome P450 2D6, at Cytochrome P450 2C8 and on Cytochrome P450 3A4 was greater than 45 µM in each case. Further, the logD in series [5] worked out at 0.4. In addition, in series [7], the Papp B→A at 10 µM turned out to be 30.8 ×10⁻⁶ cm/s. Besides, the inhibition entry in the series on Rattus norvegicus [9] was “Active”. The compound further yielded a clearance in [10] of 63 mL/min/kg. In addition, in series [12], the fraction unbound at 1 µM was determined as 0.52. The Tmax in series [15] was 15 to 60 min. Moreover, the AUC(0-t) in series [17] came out at 1120 ng·h/mL. Moreover, the Papp A→B at 10 µM in series [18] was 30.8 ×10⁻⁶ cm/s.
